The entries come from a sample that favours hits as a whole.
UPR XBP1 act – adaptive UPR (XBP1) activation; CHO-XBP1 luciferase reporter, IRE1-XBP1 UPR activation, luminescence; percent of tunicamycin response, DMSO as zero; activation, % at 20 µM; actives 0.33% (n = 330,000);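 active means versus positive control, 20 µM dose yields 30% or more activation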
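Test system: CHO-XBP1 luciferase reporter cells | Buffer or medium: Serum-containing F12 medium, 10% FBS | Schedule: 6 h compound exposure at 37 °C, 5% CO2 | Detection: Steady-Glo luciferase glow luminescence, 10 min after reagent addition | Read-out basis: Activation, % of tunicamycin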
GAA850 FXN act – frataxin GAA850 promoter activation | HEK293 lucGAA850 FXN promoter luciferase reporter, 24 h; percent of 10 µM SAHA response | activation, % at 6 µM | actives 0.56% (n = 360,000);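 active means activation above the average of all compounds screened plus 3 SD, cutoff fixed separately per campaign, cut at about 7.5% in these data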
CHOP inhibitor – inhibitors of CHOP induction in ER stress response; inhibition, % at 10 µM; CHO-K1 CHOP-promoter luciferase, tunicamycin-induced, 15-18 h; actives 3.8% (n = 220,000);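 active means compounds that reduced the stress-induced luciferase reporter signal by more than about 70% of percent inhibition, limit read from the data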
CHOP UPR activ – activators of apoptotic arm of unfolded protein response (CHOP); CHO-CHOP luciferase reporter, UPR activation, luminescence; percent of tunicamycin response over DMSO baseline; activation, % at 10 µM; actives 0.34% (n = 330,000);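 active means at 10 µM dose, activation of 40% or more, normalized to positive control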
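Test system: CHO-CHOP cells, stable luciferase reporter of PERK-eIF2a-CHOP signalling | Quantity: 500 CHO-CHOP cells per well | Buffer or medium: F12 plus 10% serum | Compound dosing: 10 µM single point, 0.5% DMSO | Schedule: 6 h compound treatment, 37 °C | Signal: Luciferase luminescence | Control set: Tunicamycin high control, DMSO low control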
Numbers stand for hits; – = inactive; · = no result shown.

SMILES | UPR XBP1 act | GAA850 FXN act | CHOP inhibitor | CHOP UPR activ
O=C(CNc1ccc2ccccc2c1)N/N=C/C=C/c1cccc([N+](=O)[O-])c1 | – | – | 90 | –
CC1(C(=O)N2Cc3ccccc3C2)CCN1C(=O)Cc1ccccc1 (centres undefined) | · | – | · | ·
COc1ccc(-c2cc(C3CCN(c4cc(Cl)nc(N)n4)CC3)[nH]n2)cc1 | – | – | 73 | –
O=C1/C(=C/c2ccc(O)c(O)c2)Oc2cc(O)ccc21 | – | – | – | –
Cn1c(SCC(=O)Nc2cccc(Br)c2)nnc1-c1cc2ccccc2o1 | – | – | 91.0 | –
O=C(Cn1nnc(-c2ccccc2NC(=O)c2cccs2)n1)Nc1ccccc1 | – | – | 80 | –
C=CCn1c(=NC(=O)c2sc3ccccc3c2Cl)sc2cc(S(N)(=O)=O)ccc21 | – | – | 82 | –
OCc1cccc(-c2csc(C(O)c3ccccc3)n2)c1 (centres undefined) | · | – | · | ·
O=C(CSc1nc(-c2ccccc2)nc2c1Cc1ccccc1O2)Nc1ccc(C(=O)O)cc1 | · | – | 76.7 | ·
N=C1C(=O)OCC1c1ccccc1NC(=O)Nc1ccccc1 (centres undefined) | – | – | – | –
CCOc1ccc(S(=O)(=O)N(CC(=O)Nc2cc(C)on2)Cc2ccccc2Cl)cc1 | – | – | 73 | –
CCCCc1nc2sc3c(SCCN(C)C)ncnc3c2c2c1CCC2 | – | – | – | –
COc1ccccc1OCCCCN1CCN(C(c2ccccc2)c2ccccc2)CC1 | – | – | 86 | –
Nc1nc(Nc2cccc(Cl)c2)nc(NCc2ccco2)c1[N+](=O)[O-] | – | – | – | –
CCC(C)c1ccc(NC(=S)NCCn2cc(Br)cn2)cc1 (centres undefined) | – | – | 72 | –
O=C(COC(=O)CCN1C(=O)/C(=C\C=C\c2ccccc2)SC1=S)Nc1cc(F)ccc1F | – | – | 77 | –
Cc1cccc(NC(=O)Nc2nnc(N3CCCCC3C)s2)c1C (centres undefined) | – | – | 80 | –
COc1ccc2[nH]c3c4c(ccc3c2c1)C(=O)C=CC4=O | – | – | 89 | –
COc1ccc(-c2noc(CCC(=O)NC3CCCCCC3)n2)cc1OC | · | – | · | ·
Cc1ccccc1-c1cc(C(=O)Nc2sc(C)c(C)c2C(N)=O)c2ccccc2n1 | – | – | 74.8 | –
CCOC(=O)c1ccccc1OC(=O)CS(=O)c1ccccc1[N+](=O)[O-] (centres undefined) | – | – | – | –
CC1CCN(c2nnc(-c3ccccc3)c3ccccc23)CC1 | – | – | – | –
Cc1cccc2sc(NC(=O)CSc3nc4ccccc4o3)nc12 | – | – | – | –
CCN=C(Nc1cccc(F)c1)SC1CC(=O)N(c2ccc(OC)cc2)C1=O (centres undefined) | – | – | 90 | –
Cc1ccc(NC(=O)Nc2ccc(F)cc2)cc1Cl | – | – | – | –
SMILES | UPR XBP1 act | GAA850 FXN act | CHOP inhibitor | CHOP UPR activ
C=CCn1c(SCCCc2ccccc2)nc2c1c(=O)[nH]c(=O)n2C | – | – | 77 | –
Cc1ccc2nc(NC(=O)CCNS(=O)(=O)c3ccc(Br)s3)sc2c1 | – | – | 71.2 | –
Cc1nnc(SCC(=O)Nc2ccccc2NC(=O)CSc2nnc(C)s2)s1 | – | – | – | –
CCOC(=O)c1cc2c(ccn2C)n1Cc1cc(C)ccc1C | – | – | 89.6 | –
CCCCOC(=O)c1ccc(NC(=O)Nc2ccc(OC)c(OC)c2)cc1 | – | – | 83 | –
COc1ccc(C(C[N+](=O)[O-])c2c(-c3ccccc3)cc3ccccn23)cc1OC (centres undefined) | – | – | 81 | –
CC1(C(=O)Nc2ccc(F)cc2F)CCN1C(=O)Cc1ccccc1 (centres undefined) | · | – | · | ·
CCN(CC)S(=O)(=O)c1ccc(C(=O)/C=C/c2ccc(-c3ccc([N+](=O)[O-])cc3)o2)cc1 | – | – | – | –
Cc1ccc(SC(C)C(=O)Nc2ccccc2-c2ccccc2)cc1 (centres undefined) | – | – | – | –
O=C(/C=C/c1ccc([N+](=O)[O-])cc1)Nc1ncc([N+](=O)[O-])s1 | · | – | 94.2 | ·
FC(F)(F)c1cccc(-c2nc3nc(Cl)c(Cl)nc3[nH]2)c1 | – | – | 74 | –
CC(C)On1c(SC(C)C)nc2ccccc2c1=O | – | – | 73 | –
COc1cc(CNc2ncnc3c2ncn3[C@H]2CN(CCc3ccccc3)C[C@@H](CO)O2)cc(OC)c1OC | · | – | · | ·
CCCN(CC(=O)Nc1ccc(C)cc1Br)CC(=O)Nc1ccc(F)c(F)c1F | – | – | 72.0 | –
COc1ccc(NC(=O)c2sc(=O)n(Cc3cccc(C(F)(F)F)c3)c2C)cc1OC | · | – | · | ·
CC(C)Oc1ccc(CN2CCC2(C)C(=O)Nc2cccc(Oc3ccccc3)c2)cc1 (centres undefined) | · | – | · | ·
COc1cccc(CN(C)C[C@@H]2OCc3cnnn3CCCC(=O)N([C@@H](C)CO)C[C@H]2C)c1 | · | – | · | ·
CN1CCc2cccc3c2C1Cc1ccc(O)c(O)c1-3 (centres undefined) | – | – | 74 | –
COn1c(SC(C)C)nc2ccccc2c1=O | – | – | – | –
Cc1cc(C)n(-c2nc3ccccc3nc2N2CCC(C)CC2)n1 | – | – | – | –
CCCCCCCCn1cnc2c(N)c(C)c(C)cc21 | – | – | 81 | –
NC(c1csc(Nc2ccccn2)n1)C1CCCCC1 (centres undefined) | · | – | · | ·
Cc1nc2nc(C)n(CCN3CCOCC3)c(=O)c2c(-c2cccc([N+](=O)[O-])c2)c1C(=O)CCCCCCCCCCN1CCC(c2ccccc2)(c2ccccc2)CC1 | · | – | · | ·
NC(Cc1ccc(Cl)cc1)c1csc(NC(=O)NCC2CCCCC2)n1 (centres undefined) | · | – | · | ·
COc1cc(/C=N/Nc2nc(N3CCCC3)nc(N3CCCC3)n2)ccc1O | – | – | – | –
SMILES | UPR XBP1 act | GAA850 FXN act | CHOP inhibitor | CHOP UPR activ
Cc1cccc(CNC(=O)C2CCC(=O)N(CC3CCCCC3)C2)c1 (centres undefined) | · | – | · | ·
O=[N+]([O-])c1ccc(Sc2cccc[n+]2[O-])c2nonc12 | · | – | 108 | ·
COc1ccc(/C=C/C(=O)Oc2cccc(/C=N/NC(=O)Cc3ccc(Br)cc3)c2)cc1 | – | – | 70.8 | –
N#Cc1nc(-c2cccc3ccccc23)oc1N1CCCCC1 | – | – | – | –
CN(C)c1ccc(N=Nc2ccccc2C(=O)OCC(=O)N2CCCC2)cc1 | – | – | – | –
CCOc1ccc(NC(=O)Nc2cc(OCC(F)(F)F)cc(OCC(F)(F)F)c2)cc1 | – | – | 73.3 | –
COc1cc2c(cc1OC)C(c1cccc(Br)c1)CC(=O)N2 (centres undefined) | – | – | · | –
O=C(NCc1ccccc1)c1cc(-c2ccco2)on1 | – | – | – | –
COc1ccc2[nH]c(=O)c(C(c3nnnn3C3CCCC3)N(C)C3CCCCC3)cc2c1 (centres undefined) | – | – | 75 | –
COc1cc(NC(=O)c2cccs2)c(C(=O)OCC(=O)NCc2ccccc2)cc1OC | – | – | 87 | –
Cc1ccc(-c2[nH][nH]c(=O)c(=O)c2N=Nc2ccccc2)cc1 | – | – | 75 | –

Screens (PubChem BioAssay)
